Laboratory results: article PMC10730135 (Human Vaccines & Immunotherapeutics, 2023)
“Also recorded” adds a separate entry of the source.

How the values were obtained:
[1] = system: HLA-A2 molecules on T2 cell surface; assay: T2 cell binding assay; set-up: species or system human; conditions: in words
Summary of the method: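 T2 cells (1 × 10^6/mL) incubated 18 h at 37°C, 5% CO2 with 50 µg/mL peptide in RPMI-1640 plus 3 µg/mL human β2-microglobulin; no-peptide blank included. Washed three times in PBS, stained 30 min with FITC anti-HLA-A2, MFI read by flow cytometry. FI = (MFI peptide − MFI blank)/MFI blank. Classes: FI >1.0 high, 0.5–1.0 medium, <0.5 low.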

CD8+T cells = assay: IFN-γ ELISA of DC/CD8+T cell co-culture supernatant; assay type: cell-based, human; conditions: for IFN-γ content in culture medium (ELISA): 12th day of co-cultivation of DCs and CD8+T cells, compared with NP-CTL; for capacity of induced CTLs to produce IFN-γ: ELISA and ELISPOT taken together, compared to other peptides of CT23
CTLs = assay: IFN-γ ELISPOT of peptide-induced CTLs; assay type: cell-based, human; conditions: CTLs 1 × 10^5 cells/well, 20 hours; compared to NP-CTL
Summary of the method: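 CTLs from HLA-A2+ donor CD8+ T cells stimulated with DCs loaded with peptide (50 μg/mL) or recombinant protein (100 μg/mL). Ratio 10:1, rhIL-2 20 ng/mL, restimulation days 7 and 12, harvested day 15. Added to anti-IFN-γ-coated wells with PHA positive and background control wells; 20 h at 37°C, 5% CO2. Biotinylated antibody, streptavidin–enzyme conjugate and substrate added; spots counted by analyzer.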

U87 (HLA-A *0201+,CT23+) = assay: Cytotoxicity assay; assay type: cell-based, human; conditions: LDH release, effector:target 50:1, 4 h; mean±standard deviation; SD
Summary of the method: (§1)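 Effectors: CD8+ T cells from HLA-A2+ donor PBMCs, co-cultured 10:1 with peptide- or protein-loaded DCs. rhIL-2 20 ng/mL from day 2; restimulated days 7 and 12; collected day 15. Targets grown in RPMI-1640/10% FBS. After 4 h, supernatant incubated with LDH substrate 30 min at RT in the dark, then stopped and read at OD490. Killing % = (experimental − effector and target spontaneous release)/(target maximum − target spontaneous release).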

[2] = system: OVCAR-3 (HLA-A *0201+, CT23+); assay: Cytotoxicity assay; assay type: cell-based, human; conditions: LDH release, effector:target 50:1, 4 h; mean±standard deviation; SD
Summary of the method: as §1

[3] = system: SKOV3 (HLA-A *0201−, CT23+); assay: Cytotoxicity assay; assay type: cell-based, human; conditions: LDH release, effector:target 50:1, 4 h
Summary of the method: as §1

[4] = system: T2 cells loaded with peptide P7; assay: Cytotoxicity assay; assay type: cell-based, human; conditions: LDH release, effector:target 50:1, 4 h; mean±standard deviation; SD
Summary of the method: as §1

[5] = system: T2 cells without loading peptides; assay: Cytotoxicity assay; assay type: cell-based, human; conditions: LDH release, effector:target 50:1, 4 h
Summary of the method: as §1

Row | Sequence | binding affinity to HLA-A2 molecules (class by FI) [1] | IFN-γ content in culture medium (ELISA) (CD8+T cells) | capacity of induced CTLs to produce IFN-γ (CD8+T cells) | further results
1 | ALLTPTWKA [P1] | higher binding affinity | statistical significance compared with NP-CTL | stronger capacity to produce IFN-γ | 
2 | ALLVLCYSI [P7] | higher binding affinity; also recorded: highest binding affinity | highest IFN-γ secretion | stronger capacity to produce IFN-γ | number of IFN-γ-positive cells (ELISPOT) (CTLs): significant statistical difference; killing rate of peptide-induced CTLs on U87 (U87 (HLA-A *0201+,CT23+)): 31.42 ± 0.85%; killing rate of peptide-induced CTLs on OVCAR-3 [2]: 31.81 ± 9.82%; killing effect of peptide-induced CTLs on HLA-A*0201 negative SKOV3 tumor cells [3]: no killing effect; also recorded: did not exhibit any killing effect; killing rate of P7-induced CTLs on T2 cells loaded with peptide P7 [4]: 64.95 ± 6.09%; killing effect of P7-induced CTLs on T2 cells without loaded peptide P7 [5]: did not exhibit any significant killing effect; also recorded: no killing effect
3 | LLASQSLSI [P6] | higher binding affinity | statistical significance compared with NP-CTL | stronger capacity to produce IFN-γ | 
4 | MIMENIQEL [P5] | higher binding affinity |  |  | 
5 | QLPHTEALL [P4] | higher binding affinity | statistical significance compared with NP-CTL | stronger capacity to produce IFN-γ | 
6 | RLSNNVEEL [P2] | higher binding affinity |  |  | 
7 | VLCSQPVSI [P3] | moderate |  |  | 
